Results taken from PubChem BioAssay.
Calls of active or inactive are those of the source.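 How the source made its calls, unless noted: active means viability at or below 30% in both replicate assays; inconclusive means viability at or below 30% in just one of the two assays; inactive means the rest.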

What was measured:
[1] = molecular target: Pantothenate synthetase (Mycobacterium tuberculosis (strain ATCC 25618 / H37Rv)) (UniProt P9WIL5); experiment: Recombinant Mtb pantothenate synthetase (PanC) inhibitors, coupled enzyme, confirmatory (AID 375; call rule not given here;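 further: 0% = full reaction with vehicle and 100% = no enzyme background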); conditions: coupled enzyme assay; at 10 µM, stronger effect = higher value
[2] = reducers of endogenous Her2 protein level, primary screen, SKBR3 breast tumor cells, AlphaScreen, ATP viability (AID 461;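 active means Her2 level under about 52% in both replicate screens, with viability over 70% of control, limit read from the data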;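 on Her2 level: lower value means less Her2 protein in the cells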;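 on viability: percent of carrier control wells set as 100% viability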); conditions: 18-24 h, measured here: SKBR3 viability, ATP luminescence, at 10 µM
[3] = molecular target: Receptor tyrosine-protein kinase erbB-2 (Homo sapiens) (UniProt P04626); experiment: as above; conditions: 18-24 h, at 10 µM, stronger effect = lower value
[4] = SK-BR-3 cell growth inhibitors, pilot screen, 24 h, human (AID 572;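 active means viability at or below 10% of carrier control in both of two separate runs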;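 further: compound exposure lasted between 18 and 24 h rather than exactly 24 h; 100% = carrier-treated control wells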); conditions: SK-BR-3 viability, CellTiter-Glo luminescence, at 10 µM, stronger effect = lower value
[5] = HUVEC growth inhibition – cell-based, human, primary screen (AID 575); conditions: HUVEC proliferation, CellTiter-Glo luminescence, 72 h; at 10 µM; stronger effect = lower value;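 further: 100% = median of untreated cell wells with 0.1% DMSO on each plate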
Method in brief: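 System: primary human umbilical vein endothelial cells; Quantity: 1250 endothelial cells in each well; Buffer or medium: supplemented EBM, 2% fetal bovine serum; Doses: one dose, 10 µM final, 0.1% DMSO; Incubation: 72 h compound incubation; Technique: ATP-based CellTiter-Glo luminescent read; Evaluation: percent of median DMSO-control luminescence; Controls: vehicle and MePR control wells.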

[6] = growth inhibitors of H69AR lung tumor, primary screen, human, duplicate replicates (AID 580;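 active means viability at or under a set limit in both replicates, limit being median viability minus 3 SD, cut at about 48% in these data, passing the limit was not always enough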;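 further: 100% = mean luminescence of untreated wells and 0% = no signal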); conditions: H69AR lung tumor cells viability, ATP luminescence, 72 h; at 10 µM; stronger effect = lower value
[7] = reversal of MRP1-mediated doxorubicin resistance, pilot screen, H69AR cells, doxorubicin co-treatment (AID 601;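 active means viability loss from added drug above about 55%, and viability with drug at most 40%, in both replicates, limit read from the data, passing the limit was not always enough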); conditions: CellTiter-Glo, 72 h, at 10 µM; for differential viability (reversal): stronger effect = higher value
[8] = 384-well plate pilot, post-Golgi transport modulator project, inhibition of yeast transport mutant growth (AID 636; in the data active means inhibition above about 31%); conditions: absorbance 615 nm, about 18 h, stronger effect = higher value
[9] = growth suppression of yeast trafficking mutant, preliminary HTS, modulators of trafficking downstream of Golgi apparatus project, 1536-format plate, OD 615 nm (AID 637; in the data active means inhibition above about 30%); conditions: yeast transport mutant growth, absorbance 615 nm, 18 h; stronger effect = higher value
[10] = H69AR cells + 2 uM doxorubicin, measured here: viability with 2 uM doxorubicin, stronger effect = lower value
[11] = H69AR cells, compound alone cytotoxicity

Sequence of Receptor tyrosine-protein kinase erbB-2 (Homo sapiens) (P04626 whole entry, looked up): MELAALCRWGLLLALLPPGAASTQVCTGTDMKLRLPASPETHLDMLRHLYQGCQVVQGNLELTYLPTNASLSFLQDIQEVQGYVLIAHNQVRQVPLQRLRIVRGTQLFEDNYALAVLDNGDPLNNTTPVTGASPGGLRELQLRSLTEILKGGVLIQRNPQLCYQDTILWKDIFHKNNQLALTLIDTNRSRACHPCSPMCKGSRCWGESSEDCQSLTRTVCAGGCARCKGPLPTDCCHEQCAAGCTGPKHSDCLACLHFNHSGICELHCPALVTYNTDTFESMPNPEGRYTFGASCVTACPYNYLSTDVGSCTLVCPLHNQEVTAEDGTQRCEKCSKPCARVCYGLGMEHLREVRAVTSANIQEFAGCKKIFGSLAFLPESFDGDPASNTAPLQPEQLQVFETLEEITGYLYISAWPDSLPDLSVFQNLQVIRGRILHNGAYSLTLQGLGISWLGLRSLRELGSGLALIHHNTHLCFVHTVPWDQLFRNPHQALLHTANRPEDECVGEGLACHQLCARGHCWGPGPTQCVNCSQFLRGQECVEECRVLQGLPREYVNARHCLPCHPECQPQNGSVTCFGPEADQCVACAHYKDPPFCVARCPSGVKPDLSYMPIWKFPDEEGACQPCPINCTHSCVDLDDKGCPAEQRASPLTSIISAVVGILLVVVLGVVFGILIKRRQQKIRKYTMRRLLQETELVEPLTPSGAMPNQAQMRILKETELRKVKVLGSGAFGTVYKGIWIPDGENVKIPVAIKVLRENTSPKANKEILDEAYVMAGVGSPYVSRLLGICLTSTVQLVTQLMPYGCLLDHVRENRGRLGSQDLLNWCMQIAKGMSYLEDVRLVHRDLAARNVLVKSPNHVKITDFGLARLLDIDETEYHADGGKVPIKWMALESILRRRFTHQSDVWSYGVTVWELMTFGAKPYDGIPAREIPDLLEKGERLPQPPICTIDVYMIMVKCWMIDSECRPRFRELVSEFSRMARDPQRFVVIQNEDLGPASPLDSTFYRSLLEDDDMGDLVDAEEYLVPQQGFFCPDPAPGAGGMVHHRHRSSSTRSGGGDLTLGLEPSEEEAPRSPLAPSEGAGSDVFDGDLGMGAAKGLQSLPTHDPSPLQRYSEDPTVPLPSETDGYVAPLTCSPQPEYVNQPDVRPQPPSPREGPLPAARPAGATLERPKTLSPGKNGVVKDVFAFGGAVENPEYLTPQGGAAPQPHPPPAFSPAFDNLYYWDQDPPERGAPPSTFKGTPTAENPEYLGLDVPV
Sequence of Pantothenate synthetase (Mycobacterium tuberculosis (strain ATCC 25618 / H37Rv)) (P9WIL5 whole entry, looked up): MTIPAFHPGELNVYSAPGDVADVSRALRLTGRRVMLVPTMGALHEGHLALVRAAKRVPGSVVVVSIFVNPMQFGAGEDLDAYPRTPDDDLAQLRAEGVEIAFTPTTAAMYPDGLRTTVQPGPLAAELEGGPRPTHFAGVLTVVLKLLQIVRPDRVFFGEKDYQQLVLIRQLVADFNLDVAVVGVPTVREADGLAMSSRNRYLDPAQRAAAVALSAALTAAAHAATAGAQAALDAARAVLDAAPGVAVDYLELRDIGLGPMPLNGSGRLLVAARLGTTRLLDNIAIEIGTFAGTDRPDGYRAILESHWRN

CCn1c(C)c(C(=O)O)c2cc(OC)ccc21
inhibition [1]: 4% (inactive)
viability [2]: 88.5%
Her2 level [3]: 76% (inactive)
viability [4]: 88.5% (inactive)
viability [5]: 105% (inactive)
viability [6]: 96.1% (inactive)
differential viability (reversal) ([7]; H69AR cells + 2 uM doxorubicin): -4.98% (inactive)
viability [7, 10]: 101%
viability [7, 11]: 96.1%
inhibition [8]: -3.2% (inactive)
inhibition [9]: -0.65% (inactive)

COc1ccc(CC2C(=O)NC(=O)NC2=O)c(OC)c1
inhibition [1]: 2% (inactive)
viability [2]: 96.5%
Her2 level [3]: 113% (inactive)
viability [4]: 96.5% (inactive)
viability [5]: 114% (inactive)
viability [6]: 106% (inactive)
differential viability (reversal) ([7]; H69AR cells + 2 uM doxorubicin): 4.86% (inactive)
viability [7, 10]: 101%
viability [7, 11]: 106%
inhibition [8]: 2.8% (inactive)
inhibition [9]: -1.75% (inactive)

CC(=NCc1ccc2c(c1)OCO2)c1c(O)n(C)c(=O)n(C)c1=O
inhibition [1]: 6% (inactive)
viability [2]: 94%
Her2 level [3]: 90% (inactive)
viability [4]: 94% (inactive)
viability [5]: 92.8% (inactive)
viability [6]: 98% (inactive)
differential viability (reversal) ([7]; H69AR cells + 2 uM doxorubicin): 1.15% (inactive)
viability [7, 10]: 96.9%
viability [7, 11]: 98%
inhibition [8]: -4.42% (inactive)
inhibition [9]: -2% (inactive)

CC1(C)C(c2ccccc2)=NC(c2cccnc2)N1O (stereo not given)
inhibition [1]: 0% (inactive)
viability [2]: 106%
Her2 level [3]: 96% (inactive)
viability [4]: 106% (inactive)
viability [5]: 106% (inactive)
viability [6]: 95.3% (inactive)
differential viability (reversal) ([7]; H69AR cells + 2 uM doxorubicin): -4.39% (inactive)
viability [7, 10]: 99.7%
viability [7, 11]: 95.3%
inhibition [8]: -6.76% (inactive)
inhibition [9]: 5.74% (inactive)

O=C1C2CCCN2C(c2ccc(Cl)c(Cl)c2)N1c1ccccn1 (stereo not given)
inhibition [1]: 0% (inactive)
viability [2]: 128%
Her2 level [3]: 102% (inactive)
viability [4]: 128% (inactive)
viability [5]: 107% (inactive)
viability [6]: 97.4% (inactive)
differential viability (reversal) ([7]; H69AR cells + 2 uM doxorubicin): 11.4% (inactive)
viability [7, 10]: 86%
viability [7, 11]: 97.4%
inhibition [8]: -4.08% (inactive)
inhibition [9]: 1.77% (inactive)
